High-throughput results as filed in PubChem.
ROCK2 inh – blocks human Rho kinase 2 activity; inhibition, % at 6 µM; hit rate 0.35% among 60,000; AID 604; purified ROCK2, Kinase-Glo ATP depletion luminescence; O75116;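 active means inhibition above the screen-wide mean inhibition plus 3 SD, cut at about 18% in these data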;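 further: plate controls were DMSO wells for no effect and Y-27632 control wells after no-enzyme background subtraction for full effect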
PKA kinase inh – PKA (human) kinase inhibition | P17612 | PKA Kemptide phosphorylation, Kinase-Glo ATP luminescence | inhibition, % at 6 µM | hit rate 0.1% among 65,000 | AID 524;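 active means inhibition above the screen-wide mean inhibition plus 3 SD, cut at about 21% in these data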
SF1 activator – activates the human nuclear receptor SF-1. AID 522. hit rate 1.9% among 65,000. CHO-K1 Gal4-SF-1 LBD luciferase reporter; % increase over DMSO SF-1-specific signal. activation, % at 10 µM;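 active means activation above the mean activation of all tested compounds plus 3 SD, cut at about 50% in these data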
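Compound – one dose, 10 µM compound, 1% DMSO · Test system – transient Gal4-SF-1 LBD reporter, CHO-K1 · Input – 4,000 cells in each well · Read-out basis – percent activation relative to DMSO median and mock-transfected background · Replicates – single measurement per compound · Technique – steady-glow luciferase luminescence, read after 15 min reagent incubation · Timing – 20 h compound treatment, 37 °C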
JNK3 inh – blocks human JNK3 kinase activity | inhibition, % at 8 µM | P53779 | hit rate 0.61% among 60,000 | purified JNK3 kinase activity, HTS; in the data active means inhibition above about 17%;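 further: 0% = DMSO and 100% = reference inhibitor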
RORA act – activators of human nuclear receptor RORA. CHO-K1 Gal4-RORA LBD luciferase reporter, luminescence; percent increase over mock-subtracted basal signal. activation, % at 10 µM. P35398. hit rate 1.5% among 65,000;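 active means activation above the mean of all tested compounds plus 3 SD, cut at about 49% in these data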;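 further: 0% = DMSO-treated RORA cells and 100% = added signal equal to DMSO minus mock-transfected cells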
Target sequence (P35398 whole entry, looked up, the tested form may be a part): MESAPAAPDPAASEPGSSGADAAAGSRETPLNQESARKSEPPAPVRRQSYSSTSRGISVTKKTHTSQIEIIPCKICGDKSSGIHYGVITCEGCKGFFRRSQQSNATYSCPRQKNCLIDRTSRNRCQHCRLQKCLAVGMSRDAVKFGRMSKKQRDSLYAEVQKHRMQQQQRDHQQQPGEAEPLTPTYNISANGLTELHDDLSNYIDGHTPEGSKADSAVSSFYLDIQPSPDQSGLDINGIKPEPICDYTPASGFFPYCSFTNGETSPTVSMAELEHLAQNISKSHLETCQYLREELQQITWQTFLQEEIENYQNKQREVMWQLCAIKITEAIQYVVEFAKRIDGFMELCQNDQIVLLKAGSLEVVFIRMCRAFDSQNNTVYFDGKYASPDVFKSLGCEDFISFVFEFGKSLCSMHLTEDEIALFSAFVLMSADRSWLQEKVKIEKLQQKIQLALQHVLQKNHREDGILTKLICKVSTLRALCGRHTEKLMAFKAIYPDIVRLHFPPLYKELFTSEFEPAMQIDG
MMP13 inh – blocks human MMP13 activity. MMP-13 fTHP FRET cleavage, Mca fluorescence. inhibition, % at 4 µM. hit rate 0.07% among 65,000;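 active means inhibition above the mean of compound-free control plate wells plus 3 SD, cut at about 14% in these data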;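 further: 0% = DMSO wells and 100% = wells with reference MMP-13 inhibitor after basal subtraction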
* marks the source's active call; other numbers are inactive results; x = no result given. Shown are actives, neighbours in structure and some others; about 3.4% of the full set was active somewhere.

SMILES	ROCK2 inh	PKA kinase inh	SF1 activator	JNK3 inh	RORA act	MMP13 inh
COc1ccc2[nH]c(=O)c(CN(Cc3ccc4c(c3)OCO4)C(C)=O)cc2c1	1	8	-1	5	-1	-6
CCCCCOc1ccc(CN2CCOCC2)cc1Cl	4	8	61*	-1	40	8
COc1ccc(N(CC(=O)Nc2ccc(C)cn2)S(=O)(=O)c2c(C)noc2C)cc1	-6	-7	-1	6	-9	9
CCCCOc1ccccc1NC(=O)CSc1nnnn1C(C)(C)C	3	7	31	-1	-2	-1
O=C(NCC1COc2ccccc2O1)c1ccccc1 (stereo not drawn)	6	7	52*	8	70*	0
Cn1c2c(c(=O)n(C)c1=O)C(c1cccc(Br)c1)C1C(=O)c3ccccc3C1=N2 (stereo not drawn)	2	5	11	9	-9	-3
CC(C)C(=O)Nc1ccc(NC(=O)c2cc3ccccc3o2)cc1	7	5	24	1	59*	5
CCc1ccc(C(=O)NC2CCCCC2)s1	7	7	59*	-4	55*	3
O=C(NCc1ccco1)c1cc2ccccc2c(=O)o1	-1	4	-12	1	3	0
CCN(CC)C(=O)CSc1ncnc2c(-c3cccs3)nsc12	-3	-3	68*	1	12	-31
Cc1nnc(NC(=O)C2CCCO2)s1 (stereo not drawn)	2	7	-11	1	-9	-2
CC(C)(C)n1ncc2c(=O)n(CC(=O)Nc3ccccc3)cnc21	5	10	8	5	-3	-1
O=C(CCNc1ccccc1)c1ccc2c(c1)OCO2	4	9	62*	-1	43	4
c1coc(-c2nnc(NC3=NCCC3)o2)c1	2	8	61*	11	32	3
CSc1ncccc1C(=O)OCc1ccccc1F	2	7	29	0	89*	6
O=C(Nc1cnc2ccccc2c1)N1CCCCC1	5	6	33	8	72*	-4
Cn1c(C(=O)NCc2ccco2)cc2c(=O)[nH]c3ccccc3c21	-2	5	48	47*	-14	-22
COc1cc(C(=O)NCC2CCCO2)ccc1OCc1c(C)noc1C (stereo not drawn)	x	10	6	x	-2	9
O=C(Oc1ccc(Cl)cc1N1C(=O)CCC1=O)c1ccco1	-2	-3	-9	4	-24	-6
CCCC(=O)Nc1nc(-c2ccc3c(c2)OCCO3)cs1	7	10	61*	8	63*	0
CCN(CC)c1ccc(C(=O)n2cnc3ccccc32)cc1	8	10	64*	11	39	0
CCC(=O)Nc1nc2c(OC)ccc(OC)c2s1	2	-1	-19	1	-1	-4
CC(=O)Nc1ccc(C(=O)OCCC(C)C)cc1	-2	-4	27	4	51*	2
O=C(Cc1ccccc1)Nc1ccc2oc(-c3cccnc3)nc2c1	3	8	20	2	6	-167
CN(C)c1oc(-c2ccc(OCc3ccccc3)cc2)nc1C#N	-1	-1	61*	-13	7	-149
SMILES	ROCK2 inh	PKA kinase inh	SF1 activator	JNK3 inh	RORA act	MMP13 inh
COCCn1c(C)cc(C(=O)CSc2ncn[nH]2)c1C	2	-2	25	-8	7	5
CC(C)c1ccc(NC(=O)c2cccnc2)cc1	6	6	34	3	69*	3
CCc1cc2c(=O)[nH]cnc2s1	51*	23*	13	3	-24	3
COc1ccccc1C(=O)Nc1ccc(N2CCN(S(C)(=O)=O)CC2)cc1	4	14	34	-8	41	3
O=C(CSc1nc2ccccc2[nH]1)N1CCN(c2ccc(F)cc2)CC1	0	-5	2	-7	3	3
CCC(C)(C)NC(=O)C(c1cccnc1)N(CCOC)C(=O)Cn1nnc2ccccc21 (stereo not drawn)	1	-4	3	7	-33	1
COc1cc(Cl)ccc1NC(=O)COc1ccccc1C(=O)N1CCN(c2ccc(O)cc2)CC1	6	6	3	7	-15	3
COc1cc(CO)cc(Br)c1OCc1cccnc1	5	-3	0	3	23	-2
CCC(C)OC(=O)c1[nH]c2c(c1C)C(=O)CC(c1ccc(N(C)C)cc1)C2 (stereo not drawn)	0	-7	57*	1	44	4
Cc1ccc(Cn2ncc3c(N4CCN(c5ccccc5C)CC4)ncnc32)cc1	-8	-2	-7	7	10	7
CC(C)(C)n1ncc2c(=O)n(CC(=O)NC3CCCCC3)cnc21	2	-3	68*	3	24	-4
Cc1ccc(C(=O)CCNc2ccc(F)c(Cl)c2)o1	5	14	2	-2	-1	4
CCOc1ccc2nc(NC(=O)C(CC)Sc3nc(C)cc(=O)[nH]3)sc2c1 (stereo not drawn)	4	5	23	-4	52*	2
CCNC(=O)NC(=O)COc1ccccc1C#N	4	7	54*	2	19	-1
O=C1C2C3C=CC(C3)C2C(=O)N1c1ccc(-c2nc3ccccc3o2)cc1 (stereo not drawn)	5	14	41	-1	73*	-4
Nc1nc2ccccc2nc1N	6	10	4	7	19	-63
COc1ccc(CNC(=O)c2cc(-c3ccco3)on2)cc1	1	-1	-5	3	-13	-2
Cc1ccc2c(c1)c1c3n2CCCNC3CCC1 (stereo not drawn)	4	6	8	4	54*	-2
Cn1c(NC(=O)CCc2ccccc2)cc(=O)n(C)c1=O	-6	-5	56*	4	60*	6
COC(=O)CCCC(=O)Nc1ccc(Cl)c(Cl)c1	3	7	11	-1	0	5
COc1cc2c(cc1NC(=O)C1CCCO1)oc1ccccc12 (stereo not drawn)	9	6	78*	-9	58*	1
CCn1c(C(=O)OC)cc2c1ccn2-c1ccc(F)cc1	1	3	53*	2	60*	-5
CCn1c(Cn2nnc(-c3ccccc3)n2)nnc1SCC(=O)Nc1ccc(C(C)=O)cc1	8	3	-2	-8	60*	0
O=c1c(-c2ccc(F)cc2)coc2c3c(ccc12)OCCO3	-3	4	63*	4	14	-2
O=C(Nc1ccc2oc(-c3ccccc3)nc2c1)c1cccnc1	4	9	71*	6	71*	7
COc1ccc(NC(=O)Nc2cccc(C)n2)cc1	0	5	64*	6	28	-5
